Experimental data taken from ChEMBL document CHEMBL4033640, “Design, synthesis and biological evaluation of 3-substituted-2-oxindole hybrid derivatives as novel anticancer agents” (Eur J Med Chem, 2017).
The source made the active and inactive calls. The calls are words filed in the database; no cut-off is given here.

Tests used:
MCF7 = experiment: Antiproliferative activity against human MCF7 cells after 72 hrs by MTT assay; format: functional, cell-based; conditions: MCF7, 72 h
How it was run: (§1)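 Cells grown in DMEM with 10% FBS, penicillin G and streptomycin. 8 × 10³ cells per well, incubated overnight at 37 °C in 5% CO₂, then exposed to graded compound concentrations (from 10 mM DMSO stocks) in triplicate for 72 h. Viability measured by MTT. IC50 taken from dose-response curves, given as mean ± SE of at least three independent experiments run in triplicate.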

[1] = target: T1, Serine/threonine-protein kinase Nek2 (Homo sapiens) (UniProt P51955); experiment: Inhibition of recombinant human full-length N-terminal GST-tagged NEK2 expressed in baculovirus infected Sf9 insect cells at 1 uM using MBP as substrate after 30 mins by ADP-Glo reagent based luminescence assay
T1 sequence (whole entry): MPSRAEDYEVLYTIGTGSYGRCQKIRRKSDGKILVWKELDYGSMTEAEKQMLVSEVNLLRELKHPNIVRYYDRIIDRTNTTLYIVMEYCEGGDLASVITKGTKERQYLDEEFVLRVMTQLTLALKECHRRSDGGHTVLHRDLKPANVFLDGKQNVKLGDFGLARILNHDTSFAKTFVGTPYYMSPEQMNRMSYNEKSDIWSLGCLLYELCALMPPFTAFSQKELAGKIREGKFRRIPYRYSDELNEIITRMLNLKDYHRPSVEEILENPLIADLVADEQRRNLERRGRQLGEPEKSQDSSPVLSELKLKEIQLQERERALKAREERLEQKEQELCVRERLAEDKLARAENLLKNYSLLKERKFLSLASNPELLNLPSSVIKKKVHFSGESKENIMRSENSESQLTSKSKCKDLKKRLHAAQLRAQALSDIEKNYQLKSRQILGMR
How it was run: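 Nek2 activity measured with the bioluminescent ADP-Glo kinase assay, compounds at 1 µM final concentration. Percentage inhibition given as means ± SEM of two independent experiments performed in duplicate.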

HL-60 = experiment: Antiproliferative activity against human HL60 cells after 72 hrs by MTT assay; format: functional, cell-based; conditions: HL-60, 72 h
HeLa [2] = experiment: Antiproliferative activity against human HeLa cells after 72 hrs by MTT assay; format: functional, cell-based; how it was run: as §1
Jurkat [3] = experiment: Antiproliferative activity against human Jurkat cells after 72 hrs by MTT assay; format: functional, cell-based
How it was run: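 Cells exposed to graded compound concentrations (from 10 mM DMSO stocks) in triplicate for 72 h at 37 °C. Viability measured by MTT. IC50 taken from dose-response curves, given as mean ± SE of at least three independent experiments run in triplicate.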

RS4-11 = experiment: Antiproliferative activity against human RS4:11 cells after 72 hrs by MTT assay; format: functional, cell-based; conditions: RS4-11, 72 h
HT-29 = experiment: Antiproliferative activity against human HT-29 cells after 72 hrs by MTT assay; format: functional, cell-based; conditions: HT-29, 72 h; how it was run: as §1
CCRF-CEM = experiment: Antiproliferative activity against human CCRF-CEM cells after 72 hrs by MTT assay; format: functional, cell-based
HeLa [4] = experiment: Cell cycle arrest in human HeLa cells assessed as decrease in G1 phase at 1 uM after 24 hrs by propidium iodide staining based flow cytometry; format: functional; design: scale not given: the % may be the effect or the level left
How it was run: (§2)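 5 × 10⁵ HeLa cells treated for 24 h at the indicated concentrations, then fixed in ice-cold 70% ethanol. Lysis buffer with RNase A and 0.1% Triton X-100 applied, cells stained with PI, and DNA content read by flow cytometry to give percentage of cells in each phase.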

Jurkat [5] = experiment: Induction of mitochondrial membrane depolarization in human Jurkat cells at 10 to 100 nM after 12 to 24 hrs JC-1 staining based flow cytometry; format: functional, cell-based
How it was run: (§3)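 Cells treated at the indicated concentrations for the indicated times (12 and 24 h). Stained with JC-1 and analyzed by flow cytometry for dissipation of mitochondrial membrane potential.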

PBL [6] = experiment: Cytotoxicity against resting human PBL assessed as reduction in cell viability after 72 hrs by MTT assay; format: cell-based
How it was run: (§4)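 PBL isolated from healthy donors' buffy coats by density-gradient centrifugation and held overnight in RPMI-1640 with 10% FBS. Non-adherent cells without PHA resuspended at 5 × 10⁵ cells/mL and treated for 72 h. Viability read by MTT. IC50 reported as mean ± SEM of two separate experiments.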

HeLa [7] = experiment: Induction of mitochondrial membrane depolarization in human HeLa cells at 0.5 to 1 uM after 12 to 24 hrs JC-1 staining based flow cytometry; format: functional, cell-based; how it was run: as §3
Jurkat [8] = experiment: Induction of GSH depletion in human Jurkat cells at 0.5 to 10 uM after 30 mins by CMFDA-probe based flow cytometry; format: functional, cell-based; conditions: in the assay text read “after 12 to 24 hrs” for “after 30 mins”
How it was run: (§5)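 Cells treated with compound for 12–24 h, harvested, then loaded with 5 µM CMFDA at 37 °C for 30 min. GSH-dependent fluorescence measured by flow cytometry. Means ± S.E.M. of three independent experiments.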

HeLa [9] = experiment: Antiproliferative activity against human HeLa cells at 1 uM after 48 hrs in presence of 100 uM NAC by annexin-V staining based assay; format: functional, cell-based
How it was run: (§6)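 HeLa cells treated with compound at 1.0 µM for 48 h together with 100 µM N-acetyl-L-cysteine or DL-α-tocopherol acetate. Cell death measured by annexin-V assay with flow cytometry. Means ± S.E.M. of three independent experiments.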

Jurkat [10] = experiment: Induction of apoptosis in human Jurkat cells at 100 nM after 24 to 48 hrs by annexin-V/FITC propidium iodide staining based flow cytometry; format: functional, cell-based
How it was run: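 Cells treated with compound at the indicated concentrations for 24 or 48 h, then double-stained with annexin V-FITC and PI. Phosphatidylserine exposure measured by flow cytometry. Means ± SEM of three independent experiments.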

HeLa [11] = experiment: Induction of apoptosis in human HeLa cells assessed as cleaved caspase-9 expression at 0.5 to 1 uM after 24 hrs by Western blot analysis; format: functional, cell-based
How it was run: (§7)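 HeLa cells treated for 24 h and washed in ice-cold PBS. Cells lysed on ice for 30 min and lysate cleared at 15000 x g. 10 μg protein resolved by SDS-PAGE (7.5–15%) and blotted. Membranes blocked with 3% BSA, probed with antibodies to caspase-9 or γH2AX, detected by ECL. Bands quantified and normalized to β-actin, mean±SD of two gels.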

HeLa [12] = experiment: Induction of GSH depletion in human HeLa cells at 0.5 to 10 uM after 30 mins by CMFDA-probe based flow cytometry; format: functional, cell-based; conditions: in the assay text read “after 12 to 24 hrs” for “after 30 mins”; how it was run: as §5
HeLa [13] = experiment: Induction of DNA damage in human HeLa cells assessed as increase in gamma-H2AX level at 0.5 to 1 uM after 24 hrs by Western blot analysis; format: functional, cell-based; how it was run: as §7
PBL [14] = experiment: Cytotoxicity against PHA-stimulated human PBL assessed as reduction in cell viability after 72 hrs by MTT assay; format: cell-based
How it was run: as §4, with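 “cells” for “cells without PHA”, “cells/mL with 2.5 μg/mL PHA” for “cells/mL”, “given graded compound concentrations.” for “treated for 72 h.”, “MTT after 72 h.” for “MTT.”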

HeLa [15] = experiment: Antiproliferative activity against human HeLa cells at 1 uM after 48 hrs in presence of 100 uM TOC by annexin-V staining based assay; format: functional, cell-based; how it was run: as §6
HeLa [16] = experiment: Cell cycle arrest in human HeLa cells assessed as decrease in G1 phase at 0.5 to 1 uM after 24 hrs by propidium iodide staining based flow cytometry; format: functional; how it was run: as §2

Structure (SMILES)	IC50 (MCF7)	inhibition [1]	IC50 (HL-60)	IC50 (HeLa [2])	IC50 (Jurkat [3])	IC50 (RS4-11)	IC50 (HT-29)	IC50 (CCRF-CEM)	other results
C=C(Br)C(=O)Nc1ccc2c(c1)/C(=C/c1ccc(C)s1)C(=O)N2	3000 nM	5 to 20%	24 nM	1600 nM	360 nM	50 nM	560 nM	9 nM	–
C=C(Br)C(=O)Nc1ccc2c(c1)/C(=C\c1ccc(C)s1)C(=O)N2	4400 nM	5 to 20%	12 nM	2000 nM	150 nM	20 nM	300 nM	1 nM	–
C=C(Br)C(=O)Nc1ccc2c(c1)/C(=C\c1ccsc1)C(=O)N2	2100 nM	5 to 20%	770 nM	2600 nM	56 nM	190 nM	310 nM	6 nM	–
C=C(Br)C(=O)Nc1ccc2c(c1)/C(=C\c1sccc1C)C(=O)N2	2300 nM	5 to 20%	39 nM	450 nM	40 nM	4 nM	330 nM	0.9 nM	Activity (HeLa [4]): 20%; Activity (Jurkat [5]): Active; IC50 (PBL [6]): 450 nM; Activity (HeLa [7]): Active; Activity (Jurkat [8]): Active; Activity (HeLa [9]): Active; Activity (Jurkat [10]): Active; Activity (HeLa [11]): Active; Activity (HeLa [12]): Active; Activity (HeLa [13]): Active; IC50 (PBL [14]): 1220 nM; Activity (HeLa [15]): inactive
C=C(Br)C(=O)Nc1ccc2c(c1)CC(=O)N2	3300 nM	5 to 20%	350 nM	4500 nM	1100 nM	220 nM	4400 nM	220 nM	–
C#CC(=O)Nc1ccc2c(c1)/C(=C/c1ccc[nH]1)C(=O)N2	3700 nM	5 to 20%	5800 nM	4400 nM	340 nM	70 nM	2300 nM	50 nM	Activity (HeLa [16]): inactive
C=C(Br)C(=O)Nc1ccc2c(c1)/C(=C\c1cccs1)C(=O)N2	2300 nM	5 to 20%	15 nM	1800 nM	16 nM	30 nM	5500 nM	10 nM	–
C=C(Br)C(=O)Nc1ccc2c(c1)/C(=C/c1ccc[nH]1)C(=O)N2	700 nM	50%	140 nM	500 nM	110 nM	1 nM	800 nM	3 nM	Activity (HeLa [4]): 20%; Activity (Jurkat [5]): Active; IC50 (PBL [6]): 1500 nM; Activity (HeLa [7]): Active; Activity (Jurkat [8]): Active; Activity (HeLa [9]): Active; Activity (Jurkat [10]): Active; Activity (HeLa [11]): Active; Activity (HeLa [12]): Active; Activity (HeLa [13]): Active; IC50 (PBL [14]): 830 to 850 nM; Activity (HeLa [15]): inactive
Nc1ccc2c(c1)C(=Cc1ccsc1)C(=O)N2	–	–	–	–	–	> 10000 nM	–	> 10000 nM	–
C=C(Br)C(=O)Nc1ccc2c(c1)/C(=C/c1cccs1)C(=O)N2	1700 nM	5 to 20%	230 nM	1700 nM	210 nM	2 nM	240 nM	35 nM	–
C=C(Br)C(=O)Nc1ccc2c(c1)/C(=C/c1ccsc1)C(=O)N2	2800 nM	5 to 20%	350 nM	3500 nM	190 nM	190 nM	600 nM	4 nM	–
C=C(Br)C(=O)Nc1ccc2c(c1)/C(=C/c1sccc1C)C(=O)N2	2600 nM	5 to 20%	13 nM	420 nM	30 nM	0.4 nM	1200 nM	0.5 nM	–
